Reference: PMC2804273 (Journal of Medicinal Chemistry, 2009)

Test system: BSF T. brucei brucei strain Lister 427
Assay: Alamar blue viability test, cytotoxicity against cultured parasites
Type: cell-based, Trypanosoma brucei brucei
Conditions: ED50 determined in the presence of sub-ED50 MTX (0.5-2.5 μM)
In short: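 Bloodstream-form T. brucei brucei Lister 427, grown at 37 °C and 5% CO2 in HMI-9 with 10% fetal calf serum, high folate left unreduced, and neomycin pressure to keep T7 polymerase and tetracycline repressor. […] Values are mean ± std dev (n = 4). Synergy was judged by comparing the area under the slope with half the product of the two ED50 values.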

Structure (SMILES)	Interaction in combination with MTX (synergy)
CCc1nc(N)nc(N)c1-c1ccc(Cl)cc1 [PYR, pyrimethamine]	does not act synergistically
N#Cc1c(-c2ccc3c(c2)OCO3)[nH]c2nc(N)[nH]c(=O)c12 [compound 13]	acts synergistically
